Most compounds without a hit are left out; they make up all but 0.57% or so of the library.
p-CIP stab down: compounds decreasing mouse p/CIP protein stability | F442A p/CIP-EGFP cells, EGFP fluorescence, 16 h | decrease of EGFP signal, % at 10 µM | 290,000 tested, 0.01% active | AID 1984;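 active = EGFP signal decrease of at least 30% at 10 µM or well 3 SD below plate mean, unless failing retest; inactive = the rest, including hits failing retest or dose response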
Arr AP2 block: inhibitors of human beta-arrestin and AP2 interaction. FITC-arrestin peptide / GST-AP2 beads, flow cytometry; AP2 beta2 appendage carries R879A mutation. inhibition, % at 10 µM. 340,000 tested, 0.31% active;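 active = inhibition above a set limit, near 3 SD of compounds lacking own fluorescence, cut at about 54% in these data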;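 also: plate controls were DMSO wells for no effect and 5 µM unlabelled arrestin peptide for full effect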
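Assay system: GST-AP2 R879A bound to glutathione beads, E. coli-expressed; Medium: PBS with 0.05% Tween 20 and 0.1% BSA; Also added: fluorescein-tagged arrestin peptide at 50 nM final; Timing: 12 min plus 1 h, RT; Measured by: flow cytometry, FL1 (488/535 nm); Evaluation: percent drop in bead-associated FITC signal.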
GASC-1 inh: inhibitors of human GASC-1 (JMJD2C) demethylase. Q9H3R0. GST-JMJD2C(1-420) H3K9me3 demethylation, DELFIA europium. inhibition, % at 2.35 µM. 330,000 tested, 0.069% active. AID 2099;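 active = more than half of a compound's replicate wells show inhibition beyond 50%, single wells judged on their own value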;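 also: signal counts dimethyl H3K9 product captured on neutravidin plate; 0% = median of DMSO wells and 100% = 0.3 times that DMSO median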
VLA-4 inh: inhibition in a human VLA-4 binding assay; P13612; VLA-4 expressing cells, ligand binding flow cytometry; inhibition, % (about 7 µM as worked out from the volumes in the protocol); 330,000 tested, 0.2% active; in the data active = inhibition above about 50%
VLA-4 mod pick: confirmation of allosteric modulators of human VLA-4 integrin. U937 cells, HUTS-21 LIBS mAb binding, flow cytometry; LDV ligand present at threefold Kd. AID 2813. 1,300 tested, 2% active. shares compounds with VLA-4 inh. inhibition, % at 6.7 µM; in the data active = inhibition above about 40%;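 also: 0% = ligand without compound and 100% = no ligand background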
Active calls of the source: *; i = inactive; . = no result given; ! = not confirmed by another sample.

SMILES	p-CIP stab down	Arr AP2 block	GASC-1 inh	VLA-4 inh	VLA-4 mod pick
NC(=O)c1ccccc1NS(=O)(=O)c1ccc(F)cc1	-11.5	10.9	-8.9	5.3	0.0
CCOc1ccc(S(=O)(=O)Nc2ccc(C(=O)NCC3(N4CCCCC4)CCCCC3)cc2)cc1	.	3.8	i	-7.3	.
Cc1cccc(C)c1NC(=O)C1CCCNC1 (stereo not drawn)	5.8	5.5	-0.5	-3.7	.
Cc1ccc(C(=O)NC(=S)Nc2ccc(NC(=O)c3cccc(Cl)c3)cc2)cc1	2.3	-12.3	2.6	47.2	7.8
O=C(N1CCN(c2cccc(Cl)c2)CC1)C1(c2cccs2)CCOCC1	-3.5	2.1	3.3	-8.3	.
Cc1cc(=O)oc2c(CN(C)Cc3ccccc3)c(O)ccc12	-12.4	-1.4	1.8	10.5	.
COc1cc(C(=O)Nc2cccc(S(=O)(=O)N3CCCC3)c2)c([N+](=O)[O-])cc1OC	.	-0.8	1.7	-2.5	.
CCCN1CCN(C(=O)Cn2nc(C)n3c(cc4c(OC)cccc43)c2=O)CC1	.	21.2	.	.	.
Cc1ccc2[nH]c(=O)c3cc(C(=O)N(CCCOC(C)C)Cc4ccco4)sc3c2c1	-16.4	-0.6	7.1	8.3	.
COc1cnc(NS(=O)(=O)c2ccc(N)cc2)nc1	8.6	-1.8	-21.8	59.0*	1.1
CCN(C[C@H]1N[C@@](CC)(C(=O)OC)[C@H]2C(=O)N(Cc3ccccc3)C(=O)[C@@H]12)S(=O)(=O)c1ccc(OC)cc1	.	-7.0	-7.9	-7.5	.
Cc1ccc([N+](=O)[O-])c(OCCN2C(=O)NC(C)(C)C2=O)c1	-5.7	-2.9	2.7	29.3	.
Cc1c(N2C(=O)CSC2c2ccc([N+](=O)[O-])cc2)c(=O)n(-c2ccccc2)n1C (stereo not drawn)	-3.4	-0.2	6.4	-4.3	.
CCc1onc(C)c1C(=O)Nc1ccc(N2CCOCC2)cc1	.	-15.2	7.6	-1.9	.
O=C(CC1C(=O)NCCN1Cc1ccccc1C(F)(F)F)NCCN1CCCCC1=O (stereo not drawn)	-12.8	-4.8	2.2	-11.8	.
CC(C)C(NC(=O)C(C)N1C(=O)c2ccccc2C1=O)c1ccccc1 (stereo not drawn)	11.1	27.1	-9.4	23.1	.
COc1ccc2[nH]c3c(Cl)ncnc3c2c1	2.5	-22.3	-2.6	48.0	-6.1
COc1ccc(-c2nnc3ccc(SCC(=O)N4CCCCC4)nn23)cc1OC	2.0	-0.8	5.5	21.4	7.0
Cc1nn(C)c(C)c1S(=O)(=O)N(CC(=O)Nc1ccc2c(c1)OCO2)c1ccc(C(C)C)cc1	0.6	3.4	7.0	-12.0	-1.6
O=C(C1CCC(CNS(=O)(=O)c2cccc3cccnc23)CC1)N1CCc2ccccc21 (stereo not drawn)	-16.6	0.4	3.5	52.7*	10.8
Cc1ccc(S(=O)(=O)N2[C@@H](c3ccc(Br)cc3)C(C(=O)O)=C[C@H]2C(C)(C)C)cc1	.	16.3	4.5	51.5*	-1.4
CCOc1ccc(S(=O)(=O)N2CCOCC2)cc1NC(=O)c1ccccc1F	-23.6	19.2	14.4	6.8	.
CC(=O)c1ccc(NC(=O)COC(=O)c2ccc(F)cc2F)cc1	-27.3	-5.0	12.6	10.8	-2.1
COc1ccc([C@@]2(O)c3c(ccc(CC=C(C)C)c3O)NC(=O)[C@@H]2OC)cc1	-4.9	15.3	i	0.0	-9.5
O=C(NCCC1=CCCCC1)C1CCN(c2nnc(-n3cccc3)s2)CC1	17.7	-9.0	12.8	56.2*	5.4
SMILES	p-CIP stab down	Arr AP2 block	GASC-1 inh	VLA-4 inh	VLA-4 mod pick
Clc1cccc(Cl)c1Cn1c(-c2cccnc2Cl)nc2ccccc21	-17.1	21.3	52.1*	-0.1	.
O=C(Nc1ccnn1C1CCN(C(=O)c2ccc(Cl)c(F)c2)CC1)C1CCOC1 (stereo not drawn)	-3.3	-7.4	2.8	2.7	.
Cc1ccccc1CNC(=O)c1ccc2nc(N3CCOCC3)sc2c1	-12.1	6.7	-12.2	-3.7	11.0
COc1ccc(NC(=O)Nc2ccc(F)cc2)cn1	-9.4	33.0	-15.0	3.8	6.1
CC(Sc1ccc2nnc(-c3ccc(F)cc3)n2n1)C(=O)O (stereo not drawn)	-0.7	27.3	-6.5	-8.5	.
O=C(O)CCCC(=O)Nc1ccc(N2CCCC2)cc1	-2.1	10.0	-5.8	5.1	.
CCOC(=O)c1c(C)nc2sc3c(=O)n(-c4ccc(C(C)=O)cc4)cnc3c2c1-c1ccc(Cl)cc1	4.2	-2.3	3.1	10.3	.
CCOC(=O)c1c(C)nc2sc3c(=O)n(-c4ccc(C)cc4)cnc3c2c1-c1ccc(OC)cc1	-2.9	14.9	5.2	93.7*	10.9
CCCCC[C@@H]1C=C(C(=O)O)[C@H](c2ccc(Cl)cc2)N1S(=O)(=O)c1ccc(C)cc1	.	7.4	.	16.5	1.3
CCOC(=O)C(CC)(CC)C(=O)/C=C/c1ccc(Br)cc1	-8.6	-3.3	-7.7	89.7*	4.7
COc1ccc2sc(-c3ccccc3OC)c(-c3ccc(OC)c(F)c3)c2c1	.	-5.5	-2.4	15.1	.
c1ccc(-c2nn3cnnc3c3ccccc23)cc1	10.6	5.2	3.3	6.4	-3.5
CCCC[C@@H]1C=C(C(=O)O)[C@H](c2ccc(C)cc2)N1S(=O)(=O)c1ccc(C)cc1	.	18.6	11.9	52.9*	-2.1
Cc1ccnc(NS(=O)(=O)c2ccc(N)cc2)n1	-12.6	6.4	-25.4	7.2	-0.8
COc1ccccc1CC(=O)OC(C)C(=O)Nc1ccc(S(=O)(=O)N2CCCCC2)cc1 (stereo not drawn)	.	-19.2	0.4	54.0*	-0.2
CCn1c(SCC(=O)NC(C)(C)C)nnc1-c1ccncc1	-12.6	5.4	-5.1	7.2	.
CCCn1c(CN2CCN(C(C)=O)CC2)nc2cc(S(=O)(=O)N(C)C)ccc21	-10.9	9.8	1.7	7.7	.
O=C(COC(=O)c1ccc(O)cc1)Nc1ccccc1	0.7	32.4	6.8	-15.8	1.8
COc1cccc(-c2sc3ccc(OC)cc3c2-c2ccc(OC)cc2F)c1	.	3.1	7.7	14.6	.
O=C(NC1CCCc2ccccc21)C1CCN(S(=O)(=O)c2cnc[nH]2)CC1 (stereo not drawn)	-11.3	-11.5	2.3	-2.3	.
COc1cccc(-c2sc3ccccc3c2-c2ccc(OCCN(C)C)cc2)c1	.	-5.0	5.1	72.1*	44.2*
CC1=C(C(=O)OCC2CCCO2)C(c2ccncc2)C2=C(CCCC2=O)N1 (stereo not drawn)	1.5	3.2	7.3	92.0*	0.7
Cc1occc1-c1nnc(SCC(=O)N2CCOCC2)n1CCc1ccccc1	-2.3	1.9	6.6	13.2	.
O=C(O)c1csc(-c2cccs2)n1	-0.7	10.7	11.7	3.9	.
CC(C)Nc1nc(NC(C)C)nc(NS(=O)(=O)c2ccc(N)cc2)n1	2.8	-1.7	-2.6	8.8	.
CCOC(=O)C1=C(C)C2C3C(=O)N(c4ccc(C)cc4C)C(=O)C3C1(C)C1C(=O)N(c3ccc(C)cc3C)C(=O)C21 (stereo not drawn)	6.8	2.5	5.1	43.0	-8.5
COc1cc2c(cc1OC)C(c1ccc(OC)c(OC)c1OC)CC(=O)N2 (stereo not drawn)	-2.5	3.9	0.3	0.3	0.7
COc1ccccc1NS(=O)(=O)c1cc(NC(=O)CCNC(C)=O)ccc1C	16.1	-1.2	1.7	11.1	.
COc1ccc(C)cc1N/C(N)=N/c1nc(C)cc(C)n1	4.1	16.0	-0.9	-3.2	.
